Source: ChEMBL document CHEMBL3632606, “Structural Optimization of Indole Derivatives Acting at Colchicine Binding Site as Potential Anticancer Agents” (ACS Med Chem Lett, 2015)
pIC50: −log10 of the molar value. Activity calls are given as the source filed them. No cut-off for these calls is given here.

Legend:
A-375 [1] = assay: Cytotoxicity against human A375 cells after 48 hrs by MTS assay; format: functional, cell-based; settings: A-375, 48 h
[2] = Cytotoxicity against human WM164 cells after 48 hrs by MTS assay; format: functional, cell-based; settings: WM164, 48 h
M14 = assay: Cytotoxicity against human M14 cells after 48 hrs by MTS assay; format: functional, cell-based; settings: M14, 48 h
PC-3 [3] = assay: Cytotoxicity against human PC3 cells after 48 hrs by MTS assay; format: functional, cell-based; settings: PC-3, 48 h
DU-145 [4] = assay: Cytotoxicity against human DU145 cells after 48 hrs by MTS assay; format: functional, cell-based; settings: DU-145, 48 h
[5] = Cytotoxicity against human M14/LCC6R1 cells after 48 hrs by MTS assay; format: functional, cell-based; settings: M14/LCC6R1, 48 h
PC-3 [6] = assay: Cytotoxicity against human paclitaxel-resistant PC3 cells after 48 hrs by MTS assay; format: functional, cell-based; settings: PC-3, 48 h
DU-145 [7] = assay: Cytotoxicity against human paclitaxel-resistant DU145 cells after 48 hrs by MTS assay; format: functional, cell-based; settings: DU-145, 48 h
[8] = Half life in human liver microsomes at 2 uM by LC-MS/MS analysis; format: ADME
Tubulin (Sus scrofa) = Tubulin (Sus scrofa) (UniProt P02554+P02550); assay: Inhibition of porcine tubulin polymerization measured every 1 min for 60 mins; format: protein assay
Outline: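 In vitro microtubule polymerization run with test agents at 5 or 10 μM. Vehicle, paclitaxel (5 μM) and colchicine (5 μM) were run as controls under the same conditions. Curves are from a representative experiment.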

A-375 [9] = assay: Cell cycle arrest in human A375 cells at 10 nM after 24 hrs using propidium iodide staining by flow cytometry analysis; format: functional, cell-based
Outline: (§1)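 Cells treated with test agents for 24 h, then cell cycle distribution measured by flow cytometry; G2/M fraction compared with a vehicle-treated control group; N = 3.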

A-375 [10] = assay: Cell cycle arrest in human A375 cells assessed as accumulation at G2/M phase at 50 nM after 24 hrs using propidium iodide staining by flow cytometry analysis (reference value: 4 +/- 0.5%); format: functional; outline: as §1
PC-3 [11] = assay: Cell cycle arrest in human PC3 cells assessed as accumulation at G2/M phase at 10 nM after 24 hrs using propidium iodide staining by flow cytometry analysis; format: functional, cell-based; outline: as §1
[12] = Half life in mouse liver microsomes at 2 uM by LC-MS/MS analysis; format: ADME
LNCaP = assay: Cytotoxicity against human LNCAP cells after 48 hrs by MTS assay; format: functional, cell-based
[13] = Cytotoxicity against human PPC1 cells after 48 hrs by MTS assay; format: functional, cell-based; settings: PPC-1, 48 h
[14] = Lipophilicity, log P of the compound; format: physicochemical; settings: octanol/water

Sequence of Tubulin (Sus scrofa) (P02550 whole entry, looked up): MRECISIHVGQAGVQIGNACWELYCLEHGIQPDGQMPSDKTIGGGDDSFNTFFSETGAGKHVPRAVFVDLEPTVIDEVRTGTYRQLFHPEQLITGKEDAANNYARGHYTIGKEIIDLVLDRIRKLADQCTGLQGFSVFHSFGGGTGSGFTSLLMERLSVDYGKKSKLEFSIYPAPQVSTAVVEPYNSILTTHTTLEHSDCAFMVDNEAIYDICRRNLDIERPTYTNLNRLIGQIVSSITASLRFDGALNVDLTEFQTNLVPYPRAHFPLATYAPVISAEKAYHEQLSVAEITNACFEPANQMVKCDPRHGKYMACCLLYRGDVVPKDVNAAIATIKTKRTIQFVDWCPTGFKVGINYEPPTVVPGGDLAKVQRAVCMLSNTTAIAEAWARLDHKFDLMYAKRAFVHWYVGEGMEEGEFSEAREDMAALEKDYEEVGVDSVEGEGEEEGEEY
Sequence of Tubulin (Sus scrofa) (P02554 whole entry, looked up): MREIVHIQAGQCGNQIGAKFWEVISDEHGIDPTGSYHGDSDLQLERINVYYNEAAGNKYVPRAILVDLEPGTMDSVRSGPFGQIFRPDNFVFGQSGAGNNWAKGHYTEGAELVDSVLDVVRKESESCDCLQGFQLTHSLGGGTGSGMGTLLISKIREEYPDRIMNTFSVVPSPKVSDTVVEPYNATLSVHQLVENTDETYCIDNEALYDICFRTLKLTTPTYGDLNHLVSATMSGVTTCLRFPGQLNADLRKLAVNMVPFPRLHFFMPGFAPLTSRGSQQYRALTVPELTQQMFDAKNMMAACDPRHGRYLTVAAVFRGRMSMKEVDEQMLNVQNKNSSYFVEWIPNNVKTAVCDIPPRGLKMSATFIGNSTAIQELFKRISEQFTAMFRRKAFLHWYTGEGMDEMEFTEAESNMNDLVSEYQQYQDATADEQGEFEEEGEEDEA

half-life at 2 µM [8] [min]	inhibition (Tubulin (Sus scrofa))	half-life at 2 µM [12] [min]	logP [14]	Structure (SMILES)	pIC50 (A-375 [1])	pIC50 [2]	pIC50 (M14)	pIC50 (PC-3 [3])	pIC50 (DU-145 [4])	pIC50 [5]	pIC50 (PC-3 [6])	pIC50 (DU-145 [7])	Activity (A-375 [9])	Activity (A-375 [10]) [%]	Activity (PC-3 [11])	pIC50 (LNCaP)	pIC50 [13]
				COc1cc(-c2ccc3ccnc(-c4cc(OC)c(OC)c(OC)c4)c3c2)cc(OC)c1OC	4.97	5.18	5.01										
				COc1cc(-c2nccc3[nH]c(-c4cccc5cc[nH]c45)nc23)cc(OC)c1OC	7.62		7.55	7.37	6.75	7.28	7.19	< 4.52					
				COc1cc(-c2nccc3[nH]c(-c4cccc5c4ccn5S(=O)(=O)c4ccccc4)nc23)cc(OC)c1OC	6.58		6.17	6.02	6.39	6.14	6.24	6.49					
33.1	Dose-dependent effect	10.5		COc1cc(-c2nccc3[nH]c(-c4cccc5[nH]ccc45)nc23)cc(OC)c1OC	8.52		7.85	8.15	7.85	7.60	7.92	7.77	inactive	42	Active		
				c1cc2ccc(-c3ccc4[nH]ccc4c3)cc2c(-c2ccc3[nH]ccc3c2)n1	7.03	6.83	6.95	7.14	6.95							7.01	7.32
				COc1cc(-c2nccc3[nH]c(-c4cc5ccccc5[nH]4)nc23)cc(OC)c1OC	6.76		6.79	6.77	5.77	6.72	6.92	5.69					
				COc1cc(-c2nccc3[nH]c(-c4cccc5ccn(S(=O)(=O)c6ccccc6)c45)nc23)cc(OC)c1OC	6.26		6.33	6.21	5.99	6.26	6.28	< 4.52					
				COc1cc(-c2nccc3[nH]c(-c4c[nH]c5ccccc45)nc23)cc(OC)c1OC	7.80		7.59	7.57	6.65	7.06	8.15	7.13					
38.9		2.1	4.63	COc1cc(-c2nccc3ccc(-c4ccc5[nH]ccc5c4)cc23)cc(OC)c1OC	6.03	6.64	7.13	7.19	7.04							7.09	7.21
56.3	Dose-dependent effect	27.7		COc1cc(-c2nccc3[nH]c(-c4ccc5cc[nH]c5c4)nc23)cc(OC)c1OC	8.52		7.80	8.10	7.92	7.28	7.89	7.92	inactive	65.9	Active		
				COc1cc(-c2nccc3c2NC(c2cccc4cc[nH]c24)N3)cc(OC)c1OC (stereo not drawn)	6.01		5.97	5.91	5.60	6.01	6.16	5.44					
30.7		2		Fc1ccc(-c2nccc3ccc(-c4ccc5[nH]ccc5c4)cc23)cc1	7.18	7.48	7.31	7.59	7.33							7.42	7.55
24			4.14	COc1cc(C(=O)c2cccc(-c3cc4ccccc4[nH]3)c2)cc(OC)c1OC				7.55									
				O=S(=O)(c1ccccc1)n1ccc2c(-c3nc4c(Br)nccc4[nH]3)cccc21	< 4.52		< 4.52	< 4.52	< 4.52	< 4.52	< 4.52	< 4.52					
45.4		16.1		COc1cc(-c2nccc3[nH]c(-c4ccc5[nH]ccc5c4)nc23)cc(OC)c1OC	7.66		7.28	7.57	6.92	6.94	7.47	6.79					
				Fc1ccc(-c2ccc3ccnc(-c4ccc(F)cc4)c3c2)cc1	< 4.52	< 4.52	< 4.52	< 4.52	< 4.52							< 4.52	< 4.52
